# Hits are enriched below; roughly 2.4% of the tested compounds scored in any of these assays.
# rRNA inh HTS: reduced GFP signal of wild-type E. coli, primary screen, bacterial rRNA inhibitor project, GFP/RFP fluorescence, OD600, single point; E. coli WT GFP vs humanized-ribosome RFP mutants, 24 h; active compounds read low; DMSO median 0, no signal -100; GFP signal change (wild-type ribosome), % (test concentration not listed); hit rate 1.6% among 350,000; AID 720706, 2013;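 active = significant combined selectivity score with lowered wild-type GFP, culture density cut under 30%, mutant RFP and density less affected; inactive = any of these conditions unmet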
# S100A4 inh HTS: inhibitors of S100A4-myosin IIA peptide binding, primary screen, biochemical, fluorescence polarization, TAMRA-MyoIIA peptide. hit rate 0.14% among 360,000. inhibition, % at 10.7 µM. AID 652163, 2013. Protein S100-A4 (Homo sapiens), P26447;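 active = mean inhibition of at least 70% across replicates, with every replicate also reaching that level; inconclusive = mean inhibition reaches 70% but some replicates fall short; inactive = mean inhibition below 70%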
#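 assay system = human S100A4 monomer with TAMRA-labelled myosin IIA peptide | also added = labelled myosin peptide probe, 5 nM | incubation = 5 min between mix addition and reading | control set = DMSO and TFP controls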
# ERAP1 inh: human ERAP1 aminopeptidase inhibitors, primary screen, biochemical, single point, plate reader. Endoplasmic reticulum aminopeptidase 1 (Homo sapiens), Q9NZ08. recombinant ERAP1, Leu-AMC fluorescence, 60 min. inhibition, % at 10.7 µM. hit rate 0.15% among 340,000;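 active = mean replicate inhibition of at least 30%, or all replicates individually reaching that 30% level; inactive = mean below 30% and not every replicate reaching it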;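 note: 0% = neutral control wells and 100% = L-leucinethiol positive control wells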
# Target sequence (Q9NZ08 whole entry, looked up): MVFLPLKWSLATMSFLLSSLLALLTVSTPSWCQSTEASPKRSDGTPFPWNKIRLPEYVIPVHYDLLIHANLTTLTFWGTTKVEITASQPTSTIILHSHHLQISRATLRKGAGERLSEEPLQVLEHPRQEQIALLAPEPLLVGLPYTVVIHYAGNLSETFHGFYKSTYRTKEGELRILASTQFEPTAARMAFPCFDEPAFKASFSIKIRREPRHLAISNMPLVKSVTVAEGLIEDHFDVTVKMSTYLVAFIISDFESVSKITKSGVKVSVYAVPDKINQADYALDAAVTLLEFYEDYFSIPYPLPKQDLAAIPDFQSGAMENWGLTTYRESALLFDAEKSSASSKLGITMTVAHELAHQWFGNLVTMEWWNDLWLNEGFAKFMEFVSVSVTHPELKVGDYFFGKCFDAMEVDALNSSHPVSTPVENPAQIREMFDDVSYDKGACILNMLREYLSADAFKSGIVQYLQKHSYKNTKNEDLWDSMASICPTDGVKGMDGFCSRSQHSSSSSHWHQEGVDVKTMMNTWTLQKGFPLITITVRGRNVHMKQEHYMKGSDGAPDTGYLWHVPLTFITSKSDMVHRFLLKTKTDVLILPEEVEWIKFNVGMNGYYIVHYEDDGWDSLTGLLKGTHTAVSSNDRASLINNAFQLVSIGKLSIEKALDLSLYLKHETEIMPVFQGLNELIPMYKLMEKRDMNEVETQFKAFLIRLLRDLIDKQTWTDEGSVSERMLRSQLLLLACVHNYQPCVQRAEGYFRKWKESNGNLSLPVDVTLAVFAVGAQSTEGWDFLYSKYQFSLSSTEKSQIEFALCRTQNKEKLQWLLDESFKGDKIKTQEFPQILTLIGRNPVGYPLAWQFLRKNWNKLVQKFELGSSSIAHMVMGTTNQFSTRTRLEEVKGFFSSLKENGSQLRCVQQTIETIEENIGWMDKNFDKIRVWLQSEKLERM
# PGC1a acetyl inh: inhibitors of PGC1a acetylation signal, primary screen, cell-based, U2OS, AlphaScreen, inhibitor mode | hit rate 0.17% among 350,000 | inhibition, % at 15.6 µM | AlphaScreen anti-acetyl-lysine; with virally co-expressed GCN5 acetyltransferase;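 active = every replicate shows inhibition of at least 40%; inconclusive = mean inhibition at least 40% but some replicate below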;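 note: 0% = neutral control wells and 100% = positive control wells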
# CASP6 VEID inh: human caspase-6 inhibitors, primary screen, biochemical, VEID-R110 fluorescence, single point, set 2. P55212. hit rate 0.53% among 350,000. AID 686996, 2013. purified caspase-6, Z-VEID-R110 cleavage fluorescence. inhibition, % at 12.5 µM;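 active = mean inhibition across replicates at least about 35%, with every replicate also reaching that limit, limit read from the data; inconclusive = only one of the two criteria met; inactive = neither criterion met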;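 note: 0% = median of neutral control wells and 100% = no fluorescence left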
# ARNT-TACC3 inh: disruptors of ARNT/TACC3 protein interaction, primary screen, biochemical, AlphaScreen, single concentration | Transforming acidic coiled-coil-containing protein 3 (Homo sapiens), Q9Y6A5 | AlphaScreen His-ARNT PAS-B/GST-TACC3 binding, luminescence; TACC3 fragment carries E629A point mutation | inhibition, % at 9.99 µM | hit rate 0.66% among 390,000 | AID 623870, 2012;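 active = mean inhibition of replicates at least 50% and at least half of replicates each reaching 50%; inconclusive = half or more replicates reach 50% but mean below 50%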;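 note: 0% = complete ARNT plus TACC3 wells and 100% = ARNT alone without TACC3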
# CASP1 counter: human caspase-1 inhibitors, dose response, selectivity assay for caspase-6 inhibitor project, biochemical, Z-YVAD-R110 fluorescence, cherry-pick, set 2; AID 743289, 2014; shares compounds with CASP6 VEID inh; purified caspase-1, Z-YVAD-R110 cleavage fluorescence; activity change, negative = inhibition, % at 35 µM; 100 tested, under 10 active;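 active = compounds lowering fluorescence whose fitted half-maximal concentration is no more than twice their top tested dose; inconclusive = flat fit with 30 to 70% inhibition, or poor fit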
# HepG2 cytotox: cytotoxicity in HepG2 cells, dose response, cytotoxicity control, cell-based, CellTiter-Glo luminescence, cherry-pick, set 4; shares compounds with rRNA inh HTS; HepG2 viability, ATP luminescence, 72 h; activity change, negative = cytotoxicity, unspecified at 26 µM; 30 tested, under 10 active; AID 743480, 2014;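 active = compounds whose fitted half-maximal signal-loss concentration is at most twice their highest valid dose; inconclusive = flat curve with 30 to 70% signal loss, or poor fit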
# AID977621: growth inhibition of wild-type GFP E. coli, dose response, H69 mutant RFP, cherry-pick | shares compounds with rRNA inh HTS | E. coli wild-type GFP strain growth, fluorescence, 24 h | activity change, negative = inhibition at 50 µM | 1,900 tested, under 10 active | AID 977621, 2014;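 active = Wild-type ribosome reporter drop at least double the humanized mutant ribosome reporter drop, growth loss under a set limit; inconclusive = no clear call, values can overlap the other calls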;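 note: wild-type GFP and H69 mutant RFP strains grown together 50/50 in each well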
# AID977628: E. coli growth inhibition, wild-type GFP versus h24 humanized RFP strain, dose response, h24 mutant RFP vs wild-type GFP, cherry-pick | shares compounds with rRNA inh HTS | E. coli WT GFP strain growth, fluorescence, 24 h | activity change, negative = inhibition at 50 µM | 1,900 tested, under 10 active | AID 977628, 2014;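 active = compound lowering the normal-ribosome reporter at least twice as much as the humanized-ribosome reporter, growth loss under a set limit; inconclusive = no clear call, values can overlap the other calls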;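 note: wild-type GFP and h24 humanized RFP strains co-cultured 1 to 1 per well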
# * = called active by the depositor; ? = inconclusive; nt = no result shown.
SMILES,rRNA inh HTS,S100A4 inh HTS,ERAP1 inh,PGC1a acetyl inh,CASP6 VEID inh,ARNT-TACC3 inh,AID977628,others
[O-][n+]1ccccc1/C=C/c1ccccc1,-26*,-8,-1,12,3,-4,?,AID977621=-11
COc1ccc(-c2ccc(C3[C@H]4CNC[C@@H]3N4CC3CCOCC3)cc2)cc1 (stereo partly drawn),5,1,-4,nt,-1,nt,nt,
CN(C)CC(=O)Nc1ccc2c(c1)[C@H]1C[C@H](CC(=O)N(C)C)O[C@@H](CO)[C@H]1O2,3,nt,nt,nt,nt,nt,nt,
O=C(OCc1nnc(-c2ccccc2)o1)c1ccc([N+](=O)[O-])s1,-16,1,-1,2,99*,22,nt,CASP1 counter=1
CCOCCCNC(=O)C(NC(=O)c1ccccc1O)c1ccc(C)cc1 (stereo not drawn),-19*,6,0,-3,0,-2,-2.6,AID977621=-6.3
COc1ccc(-c2csc(NC(=O)c3ccoc3C)n2)cc1,-25*,4,-4,-9,1,-7,-7.2,
C[C@@H]1CCCCO[C@H](CN(C)C)[C@H](C)CN([C@@H](C)CO)C(=O)c2cc(NC(=O)Nc3cccc4ccccc34)ccc2O1,-36*,7,2,-4,-2,13,0.029,AID977621=-3.2
COCC(=O)Nc1ccc2c(c1)[C@@H]1C[C@@H](CC(=O)NCc3ccc(-c4ccccc4)cc3)O[C@@H](CO)[C@@H]1O2,-7,1,-4,-5,-2,2,nt,
CC=Cc1ccc2n(c1=O)C[C@@H]1[C@@H](CO)[C@H](C(=O)NCC3CC3)N(C(=O)C3CCOCC3)[C@H]21 (mixture of isomers),0,-24,0,nt,-3,7,nt,
O=C1OCCC1Sc1nc2ccccc2c(=O)n1Cc1ccccc1 (stereo not drawn),-21*,-24,6,nt,3,2,-15,
COc1ccc(NC(=O)c2c3c(nc4ccccc24)CCC3)cc1,nt,nt,nt,-4,nt,-2,nt,
CCCC(=O)Nc1ccc2c(c1)C(=O)N(C)C[C@H](OC)[C@@H](C)CN(Cc1ccccc1)[C@H](C)CO2,-8,0,-6,-6,-2,-6,nt,
COC(=O)N/N=C/c1cccs1,13,-2,-2,nt,1,-5,nt,
O=C1OC(c2ccccc2)=N/C1=C\C=C\c1ccccc1[N+](=O)[O-],7,-2,13,nt,5,6,nt,
O=C(NCc1ccco1)c1ccc(COc2cccc3ccccc23)cc1,-24*,3,-4,0,3,-3,nt,AID977621=-16
Cc1noc(C)c1NC(=O)Nc1ccc2c(c1)C(=O)N([C@@H](C)CO)C[C@H](C)[C@H](CN(C)C(=O)Nc1ccc(F)cc1)O2,-3,6,0,-3,1,0,nt,
Cc1ccc(NC(=O)NCCN2CCCCC2)cc1,6,-42,-2,-1,-3,-5,nt,
O=C(Nc1ccc2nc(-c3ccccc3)[nH]c2c1)c1cccs1,-32*,-6,-1,-12,1,0,nt,AID977621=-9
CCOC(=O)c1cc(C)nc(N2CCCCC2)c1C#N,-21*,-6,3,5,3,-5,nt,AID977621=1.3
Cc1cc(/C=N/NC(=O)COc2cccc3cccnc23)c(C)n1-c1ccc(O)cc1,nt,nt,nt,nt,nt,-18,nt,
Cc1ccc(Cl)cc1N1CCN(C(=O)c2ccc3nc[nH]c3c2)CC1,-45*,-2,7,nt,6,12,nt,AID977621=-17
COCC(=O)N(C)C[C@H]1Oc2ncc(C#CCC3CCCC3)cc2C(=O)N([C@@H](C)CO)C[C@@H]1C,3,-18,-1,6,-2,4,nt,
O=c1c(O)cccc2cc(O)c(O)c(O)c12,-6,-4,4,11,98*,25,nt,CASP1 counter=-10
CN(CC(=O)Nc1ccc(F)cc1)C(=O)Cn1c(=O)oc2ccccc21,4,-13,-2,2,1,nt,nt,
N#Cc1nc(Cc2ccccc2)oc1N1CCCC1,-23*,-3,-3,nt,-4,10,?,
SMILES,rRNA inh HTS,S100A4 inh HTS,ERAP1 inh,PGC1a acetyl inh,CASP6 VEID inh,ARNT-TACC3 inh,AID977628,others
Cc1ccc(S(=O)(=O)N[C@@H]2C=C[C@@H](CC(=O)NC3CCCCC3)O[C@H]2CO)cc1,2,-1,-5,0,2,-5,nt,
Cc1ccc(NC(=O)CN2C(=O)S/C(=C\c3cc(C)n(C)c3C)C2=O)cc1,nt,nt,nt,-3,nt,-3,nt,
Brc1ccc(Nc2ncnc3[nH]ncc23)cc1,-20*,-11,8,9,-1,nt,nt,AID977621=-12
CCCC[n+]1ccn(-c2nc3ccccc3nc2[N-]S(=O)(=O)c2cccs2)c1,-26*,-24,5,-8,3,0,-8.4,
Cc1ccc(S(=O)(=O)NCC[C@@H]2CC[C@H](NC(=O)CC3CC3)[C@@H](CO)O2)cc1,0,16,5,7,1,-5,nt,
COc1ccc(Cc2nnc(N/N=C/c3ccc(Br)cc3)[nH]c2=O)cc1OC,6,-2,-1,-2,-1,2,nt,
COC(=O)[C@@H](Cc1c[nH]c2ccccc12)NCc1cccc(B(O)O)c1,-20*,-2,nt,5,0,-3,nt,AID977621=?
CC(NC(=O)c1c(N)[nH]c(C(=O)c2ccccc2)c1-c1ccccc1Br)c1cccc2ccccc12 (stereo not drawn),-26*,-6,0,nt,3,nt,-3,AID977621=4.6
